# B1: Bcl-w ΔC10 (C29S, A128E), His6-tagged recombinant (domain or fragment, UniProt Q92843 1-183, looked up)
# chain: MATPASAPDTRALVADFVGYKLRQKGYVSGAGPGEGPAADPLHQAMRAAGDEFETRFRRTFSDLAAQLHVTPGSAQQRFTQVSDELFQGGPNWGRLVAFFVFGAALCAESVNKEMEPLVGQVQEWMVEYLETQLADWIHSSGGWAEFTALYGDGALEEARRLREGNWASVRTVLTGAVALGAL
# What was measured:
# [1] = system: endogenous Bcl-w in HeLa cells; assay: Drug-induced membrane association of endogenous Bcl-w, HeLa cells; type: cell-based; settings: 24 h, 1.0 μg/ml etoposide (VP16) or 10 nM staurosporine
# Summary of the method: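 HeLa cells were harvested 24 h after 50 Jm−2 UV, 1.0 μg/ml etoposide or 10 nM staurosporine. Lysis was in HMKEE buffer (Hepes pH 7.2) with 250 mM sucrose and 0.025% digitonin, 10 min on ice. Pellet (13,000 rpm, 2 min, 4°C) was solubilised in RIPA. Soluble and pellet fractions were immunoblotted for endogenous Bcl-w.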
# Bcl-w in FDC-P1 cells = assay: Damage-induced membrane association of Bcl-w, FDC-P1 cells; type: cell-based
# Summary of the method: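 FDC-P1 or FD/FLAG–Bcl-w cells were given 100 nM staurosporine, 10 Gy γ irradiation or IL-3 withdrawal, in some runs with 50 μM zVAD.fmk. Cells were lysed in HMKEE/250 mM sucrose/0.025% digitonin for 10 min on ice. Pellet (13,000 rpm, 2 min, 4°C) and soluble fractions were separated. Pellet was RIPA-solubilised, with or without alkali treatment, and immunoblotted for Bcl-w.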
# FDC-P1 cells = assay: Inhibition of apoptosis / cell survival; type: cell-based; settings: zVAD.fmk with death signals
# BimEL = assay: Coimmunoprecipitation of Bcl-w constructs with BimEL; type: binding; settings: 35S-labeled lysates, 293T cells
# [2] = target: B1; assay: SPR
# [3] = target: T1, L94ABH3, 26-mer Bim BH3 peptide with L94A (mouse, L94A (stands in the printed letters)); assay: SPR
# T1 peptide: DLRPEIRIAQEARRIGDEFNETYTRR
# Bcl-w ΔC10 = target: T2, Bcl-w ΔC10 (Homo sapiens, UniProt Q92843, A128E/C29S); assay: Optical biosensor; type: binding
# T2 sequence (Q92843 1-183 C29S/A128E limits assumed): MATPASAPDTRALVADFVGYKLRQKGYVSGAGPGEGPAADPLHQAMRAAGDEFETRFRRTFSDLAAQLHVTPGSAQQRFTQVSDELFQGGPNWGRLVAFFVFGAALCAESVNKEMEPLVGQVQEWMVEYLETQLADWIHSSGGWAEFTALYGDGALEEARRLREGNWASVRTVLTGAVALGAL
molecule,measurement,setting,value
CN[C@@H]1C[C@H]2O[C@@](C)([C@@H]1OC)n1c3ccccc3c3c4c(c5c6ccccc6n2c5c31)C(=O)NC4 [staurosporine],membrane association of endogenous Bcl-w,[1],Damage signals trigger membrane association of endogenous Bcl-w in HeLa cells
same,"membrane association of endogenous Bcl-w, alkali-resistant","Bcl-w in FDC-P1 cells; FDC-P1 cells, 100 nM staurosporine",damage signals induce membrane association resistant to alkali treatment
zVAD.fmk,delay of cell death,FDC-P1 cells,delayed cell death
same,recruitment of Bcl-w to the membrane fraction with caspase inhibitor,"Bcl-w in FDC-P1 cells; 50 μM zVAD.fmk plus death signals, FD/FLAG–Bcl-w cells",Bcl-w was still recruited into the membrane fraction in response to death signals
COc1cc([C@@H]2c3cc4c(cc3[C@@H](O[C@@H]3O[C@@H]5CO[C@@H](C)O[C@H]5[C@H](O)[C@H]3O)[C@H]3COC(=O)[C@H]23)OCO4)cc(OC)c1O [etoposide],membrane association of endogenous Bcl-w,[1],Damage signals trigger membrane association of endogenous Bcl-w in HeLa cells
"Wild-type Bcl-w: prosurvival Bcl-2 family protein, expressed FLAG-tagged (protein, left off: FLAG, N-terminal, kept) MATPASAPDTRALVADFVGYKLRQKGYVCGAGPGEGPAADPLHQAMRAAGDEFETRFRRTFSDLAAQLHVTPGSAQQRFTQVSDELFQGGPNWGRLVAFFVFGAALCAESVNKEMEPLVGQVQEWMVAYLETQLADWIHSSGGWAEFTALYGDGALEEARRLREGNWASVRTVLTGAVALGALVTVGAFFASK",binding to BimEL,BimEL,interacts avidly with Bim
"DLRPEIRIAQELRRIGDEFNETYTRR [wtBH3, 26-mer peptide spanning the BH3 domain of Bim]",binding result,[2],binds
B1,fold reduction of binding against wtBH3,[3],> 50 fold
"BimLΔC27 (recombinant BimL lacking its COOH-terminal hydrophobic 27 amino acids) (domain or fragment, mouse, UniProt O54918-2 1-113, looked up) MAKQPSDVSSECDREGGQLQPAERPPQLRPGAPTSLQTEPQDRSPAPMSCDKSTQTPSPPCQAFNHYLSAMASIRQSQEEPEDLRPEIRIAQELRRIGDEFNETYTRRVFAND",binding result,[2],binds
"BimLΔC27: Purified recombinant BimL lacking its COOH-terminal hydrophobic 27 amino acids (protein, left off: GST, end not stated, state not stated) MAKQPSDVSSECDREGGQLQPAERPPQLRPGAPTSLQTEPQDRSPAPMSCDKSTQTPSPPCQAFNHYLSAMASIRQSQEEPEDLRPEIRIAQELRRIGDEFNETYTRRVFAND",binding to Bcl-w,Bcl-w ΔC10,binds purified Bcl-w with high (nM) affinity

# From publication PMC2172834 (The Journal of Cell Biology, 2003)
